Measured values taken from ChEMBL document CHEMBL1137333, “Synthesis, radiosynthesis, and biological evaluation of carbon-11 labeled 2beta-carbomethoxy-3beta-(3'-((Z)-2-haloethenyl)phenyl)nortropanes: candidate radioligands for in vivo imaging of the serotonin transporter with positron emission tomography” (J Med Chem, 2006).

What was measured:
[1] = system: Cynomolgus monkey; test: Uptake in anesthetized cynomolgus monkey occipital after 12.5 mins; format: ADME, organism-based, Macaca mulatta, Occipital cortex; settings: rhesus monkey, in vivo
Method in brief: (§1)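 Baseline microPET scan (P4 scanner) of anesthetized cynomolgus monkeys after injection of the carbon-11 labelled nortropane tracer. Two baseline studies were run per tracer. Radioactivity was followed over time in regional brain time-activity curves.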

[2] = system: Cynomolgus monkey; test: Ratio of uptake in thalamus to cerebellum of anesthetized cynomolgus monkey after 65 mins; format: ADME, organism-based; settings: in vivo
Method in brief: (§2)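 Baseline microPET (Concorde P4) in anesthetized cynomolgus monkey after injection of the [11C]-labelled tracer. Regional time-activity curves were taken, and each region's uptake was divided by cerebellum uptake (low-SERT reference) at 65, 85 and 105 min postinjection.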

[3] = system: Cynomolgus monkey; test: Uptake in anesthetized cynomolgus monkey midbrain after 105.0 mins; format: ADME, organism-based; settings: in vivo, 1.75 h; method in brief: as §1
[4] = system: Cynomolgus monkey; test: Uptake in anesthetized cynomolgus monkey pons after 75.0 mins; format: ADME, organism-based; settings: in vivo, 1.25 h
Method in brief: (§3)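 Baseline microPET (Concorde P4) scan in anesthetized cynomolgus monkeys after injection of the carbon-11 labeled tracer, with no chase drug. Regional brain time-activity curves were followed over the scan. Tracer radiochemical purity and specific activity were determined by analytical HPLC at the time of injection.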

[5] = system: Cynomolgus monkey; test: Uptake in anesthetized cynomolgus monkey thalamus after 18.5 mins; format: ADME, organism-based; settings: in vivo; method in brief: as §3
[6] = system: Cynomolgus monkey; test: Uptake in anesthetized cynomolgus monkey putamen after 115.0 mins; format: ADME, organism-based; settings: in vivo; method in brief: as §3
[7] = system: Cynomolgus monkey; test: Uptake in anesthetized cynomolgus monkey occipital after 0.5 mins; format: ADME, organism-based, Occipital cortex; settings: in vivo; method in brief: as §1
[8] = system: Cynomolgus monkey; test: Uptake in anesthetized cynomolgus monkey medulla after 27.5 mins; format: ADME, organism-based, Medulla of organ; settings: in vivo; method in brief: as §1
[9] = system: Cynomolgus monkey; test: Uptake in anesthetized cynomolgus monkey medulla after 105.0 mins; format: ADME, organism-based, Medulla of organ; settings: in vivo, 1.75 h; method in brief: as §1
[10] = system: Cynomolgus monkey; test: Uptake in anesthetized cynomolgus monkey thalamus after 85.0 mins; format: ADME, organism-based; settings: in vivo; method in brief: as §3
[11] = system: Cynomolgus monkey; test: Ratio of uptake in thalamus to cerebellum of anesthetized cynomolgus monkey after 105 mins; format: ADME, organism-based; settings: in vivo, 1.75 h; method in brief: as §2
[12] = system: Cynomolgus monkey; test: Uptake in anesthetized cynomolgus monkey putamen after 2.5 mins; format: ADME, organism-based; settings: in vivo; method in brief: as §3
[13] = system: Cynomolgus monkey; test: Uptake in anesthetized cynomolgus monkey putamen after 6.5 mins; format: ADME, organism-based; settings: in vivo; method in brief: as §3
[14] = system: Cynomolgus monkey; test: Uptake in anesthetized cynomolgus monkey thalamus after 65.0 mins; format: ADME, organism-based; settings: in vivo; method in brief: as §3
[15] = system: Cynomolgus monkey; test: Uptake in anesthetized cynomolgus monkey putamen after 35.0 mins; format: ADME, organism-based; settings: in vivo; method in brief: as §3
[16] = system: Cynomolgus monkey; test: Uptake in anesthetized cynomolgus monkey putamen after 1.5 mins; format: ADME, organism-based; settings: in vivo, 0.025 h; method in brief: as §3
[17] = system: Cynomolgus monkey; test: Uptake in anesthetized cynomolgus monkey frontal after 3.5 mins; format: ADME, organism-based, Frontal cortex; settings: in vivo; method in brief: as §1
[18] = system: Cynomolgus monkey; test: Uptake in anesthetized cynomolgus monkey midbrain after 95.0 mins; format: ADME, organism-based; settings: in vivo; method in brief: as §1
[19] = system: Cynomolgus monkey; test: Uptake in anesthetized cynomolgus monkey midbrain after 15.5 mins; format: ADME, organism-based; settings: in vivo; method in brief: as §1
[20] = system: Cynomolgus monkey; test: Uptake in anesthetized cynomolgus monkey midbrain after 115.0 mins; format: ADME, organism-based; settings: in vivo; method in brief: as §1
[21] = system: Cynomolgus monkey; test: Uptake in anesthetized cynomolgus monkey medulla after 115.0 mins; format: ADME, organism-based, Medulla of organ; settings: in vivo; method in brief: as §1
[22] = system: Cynomolgus monkey; test: Uptake in anesthetized cynomolgus monkey cerebellum after 35.0 mins; format: ADME, organism-based, Macaca mulatta; settings: rhesus monkey, in vivo
Method in brief: (§4)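 Baseline microPET (Concorde P4) regional brain time-activity curves in anesthetized cynomolgus monkey following injection of the [11C]-labelled tracer, with radioactivity followed over the scan.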

[23] = system: Cynomolgus monkey; test: Ratio of uptake in pons to cerebellum of anesthetized cynomolgus monkey after 65 mins; format: ADME, organism-based; settings: in vivo; method in brief: as §2
[24] = system: Cynomolgus monkey; test: Uptake in anesthetized cynomolgus monkey frontal after 65.0 mins; format: ADME, organism-based, Frontal cortex; settings: in vivo; method in brief: as §1
[25] = system: Cynomolgus monkey; test: Uptake in anesthetized cynomolgus monkey putamen after 9.5 mins; format: ADME, organism-based; settings: in vivo; method in brief: as §3
[26] = system: Cynomolgus monkey; test: Uptake in anesthetized cynomolgus monkey medulla after 55.0 mins; format: ADME, organism-based, Medulla of organ; settings: in vivo; method in brief: as §1
[27] = system: Cynomolgus monkey; test: Ratio of uptake in occipital to cerebellum of anesthetized cynomolgus monkey after 85 mins; format: ADME, organism-based; settings: in vivo; method in brief: as §2
[28] = system: Cynomolgus monkey; test: Uptake in anesthetized cynomolgus monkey pons after 9.5 mins; format: ADME, organism-based; settings: in vivo
Method in brief: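 Carbon-11 labelled tracer injected into anesthetized cynomolgus monkeys under baseline conditions. Regional brain radioactivity was followed by microPET (Concorde microPET P4) and expressed as time-activity curves for the brain regions. Two baseline studies were run per tracer. Tracer radiochemical purity and specific activity were determined by analytical HPLC at the time of injection.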

[29] = system: Cynomolgus monkey; test: Uptake in anesthetized cynomolgus monkey caudate after 2.5 mins; format: ADME, organism-based, Caudate nucleus; settings: in vivo; method in brief: as §4
[30] = system: Cynomolgus monkey; test: Ratio of uptake in putamen to cerebellum of anesthetized cynomolgus monkey after 65 mins; format: ADME, organism-based; settings: in vivo; method in brief: as §2
[31] = system: Cynomolgus monkey; test: Uptake in anesthetized cynomolgus monkey midbrain after 0.5 mins; format: ADME, organism-based; settings: in vivo; method in brief: as §1
[32] = system: Cynomolgus monkey; test: Uptake in anesthetized cynomolgus monkey cerebellum after 1.5 mins; format: ADME, organism-based; settings: in vivo, 0.025 h; method in brief: as §4
[33] = system: Cynomolgus monkey; test: Uptake in anesthetized cynomolgus monkey frontal after 105.0 mins; format: ADME, organism-based, Frontal cortex; settings: in vivo, 1.75 h; method in brief: as §1
[34] = system: Cynomolgus monkey; test: Uptake in anesthetized cynomolgus monkey pons after 1.5 mins; format: ADME, organism-based, Macaca mulatta; settings: rhesus monkey, in vivo, 0.025 h; method in brief: as §1
[35] = system: Cynomolgus monkey; test: Uptake in anesthetized cynomolgus monkey midbrain after 55.0 mins; format: ADME, organism-based; settings: in vivo; method in brief: as §1
[36] = system: Cynomolgus monkey; test: Uptake in anesthetized cynomolgus monkey pons after 0.5 mins; format: ADME, organism-based; settings: in vivo; method in brief: as §1
[37] = system: Cynomolgus monkey; test: Ratio of uptake in caudate to cerebellum of anesthetized cynomolgus monkey after 85 mins; format: ADME, organism-based; settings: in vivo; method in brief: as §2
[38] = system: Cynomolgus monkey; test: Ratio of uptake in medulla to cerebellum of anesthetized cynomolgus monkey after 65 mins; format: ADME, organism-based; settings: in vivo; method in brief: as §2
[39] = system: Cynomolgus monkey; test: Uptake in anesthetized cynomolgus monkey cerebellum after 15.5 mins; format: ADME, organism-based, Macaca mulatta; settings: rhesus monkey, in vivo; method in brief: as §4
[40] = system: Cynomolgus monkey; test: Uptake in anesthetized cynomolgus monkey putamen after 27.5 mins; format: ADME, organism-based; settings: in vivo; method in brief: as §3
[41] = system: Cynomolgus monkey; test: Uptake in anesthetized cynomolgus monkey cerebellum after 3.5 mins; format: ADME, organism-based; settings: in vivo; method in brief: as §4
[42] = system: Cynomolgus monkey; test: Uptake in anesthetized cynomolgus monkey putamen after 65.0 mins; format: ADME, organism-based; settings: in vivo; method in brief: as §3
[43] = system: Cynomolgus monkey; test: Uptake in anesthetized cynomolgus monkey frontal after 22.5 mins; format: ADME, organism-based, Frontal cortex; settings: in vivo, 0.375 h; method in brief: as §1
[44] = system: Cynomolgus monkey; test: Uptake in anesthetized cynomolgus monkey frontal after 75.0 mins; format: ADME, organism-based, Frontal cortex; settings: in vivo, 1.25 h; method in brief: as §1
[45] = system: Cynomolgus monkey; test: Uptake in anesthetized cynomolgus monkey putamen after 75.0 mins; format: ADME, organism-based; settings: in vivo, 1.25 h; method in brief: as §3
[46] = system: Cynomolgus monkey; test: Uptake in anesthetized cynomolgus monkey occipital after 22.5 mins; format: ADME, organism-based, Occipital cortex; settings: in vivo, 0.375 h; method in brief: as §1
[47] = system: Cynomolgus monkey; test: Ratio of uptake in midbrain to cerebellum of anesthetized cynomolgus monkey after 65 mins; format: ADME, organism-based; settings: in vivo; method in brief: as §2
[48] = system: Cynomolgus monkey; test: Uptake in anesthetized cynomolgus monkey frontal after 45.0 mins; format: ADME, organism-based, Frontal cortex; settings: in vivo, 0.75 h; method in brief: as §1
[49] = system: Cynomolgus monkey; test: Uptake in anesthetized cynomolgus monkey medulla after 0.5 mins; format: ADME, organism-based, Medulla of organ; settings: in vivo; method in brief: as §1
[50] = system: Cynomolgus monkey; test: Uptake in anesthetized cynomolgus monkey pons after 85.0 mins; format: ADME, organism-based; settings: in vivo; method in brief: as §3
[51] = system: Cynomolgus monkey; test: Uptake in anesthetized cynomolgus monkey pons after 3.5 mins; format: ADME, organism-based; settings: in vivo; method in brief: as §3
[52] = system: Cynomolgus monkey; test: Uptake in anesthetized cynomolgus monkey medulla after 4.5 mins; format: ADME, organism-based, Medulla of organ; settings: in vivo, 0.075 h; method in brief: as §1
[53] = system: Cynomolgus monkey; test: Uptake in anesthetized cynomolgus monkey medulla after 75.0 mins; format: ADME, organism-based, Medulla of organ; settings: in vivo, 1.25 h; method in brief: as §1
[54] = system: Cynomolgus monkey; test: Uptake in anesthetized cynomolgus monkey pons after 55.0 mins; format: ADME, organism-based; settings: in vivo; method in brief: as §3
[55] = system: Cynomolgus monkey; test: Uptake in anesthetized cynomolgus monkey medulla after 45.0 mins; format: ADME, organism-based, Medulla of organ; settings: in vivo, 0.75 h; method in brief: as §1
[56] = system: Cynomolgus monkey; test: Uptake in anesthetized cynomolgus monkey caudate after 9.5 mins; format: ADME, organism-based, Caudate nucleus; settings: in vivo; method in brief: as §4

[11CH3]OC(=O)[C@@H]1C2CCC(C[C@@H]1c1cccc(/C=C/I)c1)N2 (stereo partly specified) was tested, and the Drug uptake [1] was 4.52, the Ratio [2] was 1.6 and the Drug uptake [3] was 7.34. It also gave a Drug uptake [4] of 5.92, a Drug uptake [5] of 6.41 and a Drug uptake [6] of 6.28. The Drug uptake [7] was 0.01, the Drug uptake [8] was 7.04 and the Drug uptake [9] was 6.25. The Drug uptake [10] was 6.65, the Ratio [11] was 2.1 and the Drug uptake [12] was 1.14. It also gave a Drug uptake [13] of 4.68, a Drug uptake [14] of 6.9 and a Drug uptake [15] of 7.2. The Drug uptake [16] was 0.35, the Drug uptake [17] was 1.21 and the Drug uptake [18] was 7.11. The Drug uptake [19] was 6.42, the Drug uptake [20] was 7.23 and the Drug uptake [21] was 6.11. It also gave a Drug uptake [22] of 5.42, a Ratio [23] of 1.4 and a Drug uptake [24] of 3.9. It also gave a Drug uptake [25] of 5.39, a Drug uptake [26] of 7.26 and a Ratio [27] of 1. The Drug uptake [28] was 4.69, the Drug uptake [29] was 0.89 and the Ratio [30] was 1.6. It also gave a Drug uptake [31] of 0.01, a Drug uptake [32] of 0.38 and a Drug uptake [33] of 3.42. It also gave a Drug uptake [34] of 0.29, a Drug uptake [35] of 7.57 and a Drug uptake [36] of 0.01. The Ratio [37] was 1.5, the Ratio [38] was 1.6 and the Drug uptake [39] was 5.73. It also gave a Drug uptake [40] of 6.94, a Drug uptake [41] of 2.19 and a Drug uptake [42] of 7.06. It also gave a Drug uptake [43] of 4.03, a Drug uptake [44] of 3.73 and a Drug uptake [45] of 6.92. It also gave a Drug uptake [46] of 5.01, a Ratio [47] of 1.7 and a Drug uptake [48] of 4.13. It also gave a Drug uptake [49] of 0.02, a Drug uptake [50] of 5.86 and a Drug uptake [51] of 1.79. The Drug uptake [52] was 3.9, the Drug uptake [53] was 6.9 and the Drug uptake [54] was 6.13. For the same molecule, the Drug uptake [55] was 7.21 and the Drug uptake [56] was 4.12.
